From PubChem BioAssay
A selection: hits, their analogues and other compounds. The true share with any hit is near 3.1%.
HKDC1 inh = HKDC1 (human) hexokinase inhibition; 0.16% of 340,000 active; Q2TB90; recombinant HKDC1, G6PDH/diaphorase resazurin coupled fluorescence; inhibition, % at 20 µM;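 active = inhibition above about 35% when tested at 20 µM, limit read from the data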
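Test system: recombinant HKDC1 (HK5) hexokinase enzyme, produced in-house / Doses: 20 µM test compound, 1% DMSO / Timing: 90 min, room temperature / Detection: G6PDH/diaphorase-coupled fluorescence, 1 mM NADP, 100 µM resazurin, 525/613 nm / Control set: DMSO wells with and without enzyme mix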
Hsp70 act = switches on Hsp70 transcription; 0.04% of 200,000 active; HeLa Hsp70 promoter luciferase reporter, luminescence; scaled: vehicle 0, proteasome-inhibitor control 100%; activation, % at 10 µM; AID 1203;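 active = activation above the mean across all tested compounds plus 3 SD, cutoff set per campaign, cut at about 5.5% in these data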
TbHK1 inh = blocks Trypanosoma brucei hexokinase 1 activity. recombinant TbHK1, G6PDH-coupled NADH A340. 0.11% of 220,000 active. inhibition, % at 10 µM;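 active = inhibition of 50% or more in the single-dose primary screen; inactive = inhibition below 50%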
HSP90 refold inh = inhibitors of HSP90 luciferase refolding in rabbit reticulocyte lysate | luciferase refolding luminescence, 3 h | inhibition, % at 5.6 µM | 0.91% of 290,000 active | AID 1789;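 active = inhibition above the screen-wide mean plus 3 SD, computed separately per campaign, cut at about 16% in these data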;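 note: inhibitors lower the luminescence because luciferase stays unfolded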
HSF1 activator = increases HSF-1 driven luciferase reporter signal | NIH3T3-HGL HSF-1 luciferase reporter, MG132, 8 h; 100% = twice DMSO control signal | activation, % at 9 µM | 1.7% of 300,000 active;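 active = mean replicate activation of at least 50% with a set share of replicates each reaching 50%; inconclusive = only one of those two conditions met; inactive = mean below 50% and too few replicates reaching it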
HSF1 inh = HSF1 inhibition | NIH3T3-HGL HSE-luciferase, MG132-induced, luminescence 8 h; hits give low values | activity change, negative = inhibition, % at 7.5 µM (by protocol) | 0.77% of 300,000 active | AID 2098;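 active = more than half of replicate wells show activity change below -50%, luminescence cut by over half; inconclusive = some wells, but at most half, below -50%; inactive = no replicate well below -50%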;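 note: luciferase reports HSF-1 transcriptional activity via heat shock element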
A number is an active result; n = inactive; u = inconclusive; x = not tested or not shown.

SMILES | HKDC1 inh | Hsp70 act | TbHK1 inh | HSP90 refold inh | HSF1 activator | HSF1 inh
CCOc1ccccc1N1CCN(CC(=O)NC(C)c2ccccc2)CC1 (configuration not stated) | n | x | x | n | n | -61
Nc1ccc(S(=O)(=O)Nc2nccc(/C=C/c3cccc(Br)c3)n2)cc1 | n | x | x | n | n | n
CC(=O)c1cccc(NC(=O)C2C3C=CC(C3)C2C(=O)O)c1 (configuration not stated) | n | n | n | n | u | n
CN1C[C@@H]2[C@@H]3C(=O)N(Cc4ccccc4)C(=O)[C@@H]3[C@](Cc3ccccc3)(C1=O)N2C(=O)c1ccc(Cl)cc1 | n | x | x | x | x | x
Cc1cccc(/C=N\N=C\c2cccc(C)c2)c1 | n | x | x | n | n | n
Cc1cc(C)nc(NC(=O)/C=C/c2ccc(Cl)cc2Cl)c1 | n | n | n | n | n | n
COc1cccc(Nc2nnc(SCc3cc([N+](=O)[O-])cc4c3OCOC4)s2)c1 | n | n | n | n | n | n
O=S(=O)(c1cccc(F)c1)N1CCN(c2nc(-c3cccnc3)nc3ccccc23)CC1 | n | x | x | x | x | x
Cc1nccn1Cc1cccc2ccccc12 | n | n | n | n | n | -53
Cc1ccc(C(=O)OCC(=O)NCC2COc3ccccc3O2)cc1 (configuration not stated) | n | x | x | x | x | x
O=c1[nH][nH]c2cc(=O)n(-c3cccc(C(F)(F)F)c3)nc12 | n | n | n | n | 52.3 | n
Cc1ccc(NC(=O)Nc2nnc(-c3ccccc3)o2)cc1 | n | n | n | n | n | n
C=CCn1c(C)cc(C(=O)CSc2nc(N)cc(N)n2)c1C | n | n | n | n | 66 | n
O=C(COc1ccc(Br)cc1)NNC(=O)c1cc(S(=O)(=O)N2CCOCC2)ccc1Cl | n | x | x | x | x | x
Cc1ccccc1-n1nc(CSc2nc3ccccc3[nH]2)c(-c2ccccc2)c1N | n | n | n | n | 60 | n
Cc1cccc(CS(=O)(=O)c2nnc([C@H](Cc3ccccc3)NC(=O)OC(C)(C)C)o2)c1 | n | n | n | n | n | -68
COc1cccc(-c2ccc(NC(=O)C3CCCN(Cc4nccn4C)C3)cc2)c1 (configuration not stated) | n | x | x | n | n | n
COCc1cc(CN2CCCC(C(=O)Nc3ccc(-c4ccco4)cc3)C2)ccc1OC (configuration not stated) | n | x | x | n | 64 | n
Cc1cc(SCC(=O)N/N=C/c2ccc(O)c(O)c2)nc2ccccc12 | n | x | x | n | n | n
Cc1ccc(C(=O)Nc2cccc3ccccc23)cc1 | n | x | x | n | n | n
O=C(Nc1ccc2oc(=O)ccc2c1)c1ccc2ccccc2c1 | n | x | x | n | 60 | n
COc1ccc(C2/C=C\CN3CCC[C@H]3C(=O)N2Cc2ccc(F)cc2)cc1 (some centres not stated) | n | x | x | x | x | x
COc1ccc(C(=O)N/N=C(\C)c2ccccn2)cc1OC | n | x | x | n | n | n
C=CC[n+]1c(-c2ccc(C)cc2)csc1Nc1ccc(NC(C)=O)cc1 | n | n | n | n | x | x
CCCCn1c(N)c(N(CCOC)C(=O)COC(=O)CCOc2ccccc2C)c(=O)[nH]c1=O | n | x | x | x | n | n
SMILES | HKDC1 inh | Hsp70 act | TbHK1 inh | HSP90 refold inh | HSF1 activator | HSF1 inh
O=C(/C=C/c1ccc(Cl)cc1Cl)Nc1ccncc1 | n | n | n | n | x | x
O=c1c2ccccc2sc2nc(C3CCCCC3)n(Cc3ccco3)c(=O)c12 | n | n | n | n | 86 | n
Cc1ccc(C)c(S(=O)(=O)N2CCN(CC(=O)Nc3ccc4c(c3)OCCO4)CC2)c1 | n | n | n | n | n | n
O=C(Nc1ccccc1N1CCCCC1)C1CCN(S(=O)(=O)c2ccccc2C(F)(F)F)CC1 | n | x | x | x | n | -58
CC(=O)c1ccccc1OCCCCN1CCCCC1 | n | x | x | n | n | n
CN1CCN(C(=O)c2ccc3c(Cl)c4c(nc3c2)CCCC4)CC1 | n | x | x | n | 136 | n
COc1ccc(S(=O)(=O)NCCC(=O)NCc2cccs2)cc1 | n | n | n | n | n | -70
Cc1ccc(S(=O)(=O)Nc2cc3c4c(c2)CCN4C(=O)CC3)cc1 | n | x | x | x | 58 | n
O=C(Nc1ccc(S(=O)(=O)N2CCCC2)cc1)c1ccc(Br)o1 | n | x | x | n | n | n
N=C1C(c2nc3ccccc3[nH]2)=C(O)CN1c1ccccc1 | n | n | n | n | n | n
O=C(Nc1ccc(S(=O)(=O)N2CCOCC2)cc1)c1ccc(Br)o1 | n | n | n | n | 59 | n
CCOc1ccc(CNC(=O)CCS(=O)(=O)c2ccc3c(c2)oc(=O)n3C)cc1 | n | x | x | n | n | -76
CC(C)(C)OC(=O)C(C1NC(C(=O)O)C(C)(C)S1)N1C(=O)c2ccccc2C1=O (configuration not stated) | n | x | x | x | x | x
COc1ccccc1/C=C/C(=O)N1CCN(S(=O)(=O)c2cc(C)ccc2C)CC1 | n | x | x | x | x | x
CCOC(=O)CSc1nc2c(sc3ccc([N+](=O)[O-])cc32)c(=O)n1Cc1ccco1 | n | n | n | n | 253.6 | n
Cc1cc(F)ccc1S(=O)(=O)N1CCCOC1CNC(=O)C(=O)NCCc1ccccc1 (configuration not stated) | n | x | x | n | n | n
O=C1CCC/C(=N\NC(=O)c2ccc(COc3ccccc3-c3ccccc3)cc2)C1 | n | n | n | n | 72 | n
Cc1ccc2oc(-c3ccccc3)nc2c1 | n | n | n | n | 69 | n
NC(=O)c1ccsc1NC(=O)C1CCCCC1 | n | n | n | n | n | -57
Cc1ccc(/C=C2\SC(=S)N(CCC(=O)NNC(=O)c3ccccc3O)C2=O)cc1 | n | x | x | n | n | n
C(=N\Nc1nc2ccccc2[nH]1)/c1ccc2c(c1)OCO2 | n | n | n | n | 491.7 | n
Cc1cccc(CSc2cn(CC(=O)N3CCOCC3)c3ccccc23)c1 | n | n | n | n | 75.5 | n
O=c1[nH]nnc2cc(Cl)ccc12 | n | x | x | x | x | x
Cc1cccc(N=c2oc3cc(O)ccc3cc2C(N)=O)c1 | n | n | n | n | 58 | n
O=C(Nc1ccccc1NC(=O)c1ccccc1F)c1ccccc1F | n | x | x | n | 58 | n
CCOc1ccccc1Nc1ccc(C(=O)O)cc1N | n | x | x | n | n | n
Cc1ccc(C)c(NC(=O)CSc2nnc(CSc3nc(C)cc(C)n3)n2Cc2ccco2)c1 | n | n | n | n | 66.1 | n
CC1=CC(=O)C(C(C)C)=C/C1=N/OS(=O)(=O)c1ccccc1 | n | x | n | n | 83 | n
O=C(Nc1cccc(Cl)c1)N1CCC(CO)(CCOc2ccccc2)CC1 | n | n | n | n | 95 | n
